Results as given in ChEMBL document CHEMBL3259739, “Synthesis and structure-activity relationship of trisubstituted thiazoles as Cdc7 kinase inhibitors” (Eur J Med Chem, 2014).

Tests used:
[1] = Intrinsic clearance in human liver microsomes at 1 uM after 30 mins by reverse phase HPLC analysis in presence of NADPH; type: ADME; settings: read-out: CLH
Method in brief: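 Reactions were stopped with MeCN after 0 or 30 min. Samples were analysed by reverse-phase HPLC–tandem MS to give intrinsic clearance (µl/min/mg).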

[2] = biological target: T1, cGMP-dependent protein kinase 1 (Homo sapiens) (UniProt Q13976); test: Inhibition of PRKG1 (unknown origin) at 1 uM relative to control; settings: values are per cent of control
T1 sequence (whole entry): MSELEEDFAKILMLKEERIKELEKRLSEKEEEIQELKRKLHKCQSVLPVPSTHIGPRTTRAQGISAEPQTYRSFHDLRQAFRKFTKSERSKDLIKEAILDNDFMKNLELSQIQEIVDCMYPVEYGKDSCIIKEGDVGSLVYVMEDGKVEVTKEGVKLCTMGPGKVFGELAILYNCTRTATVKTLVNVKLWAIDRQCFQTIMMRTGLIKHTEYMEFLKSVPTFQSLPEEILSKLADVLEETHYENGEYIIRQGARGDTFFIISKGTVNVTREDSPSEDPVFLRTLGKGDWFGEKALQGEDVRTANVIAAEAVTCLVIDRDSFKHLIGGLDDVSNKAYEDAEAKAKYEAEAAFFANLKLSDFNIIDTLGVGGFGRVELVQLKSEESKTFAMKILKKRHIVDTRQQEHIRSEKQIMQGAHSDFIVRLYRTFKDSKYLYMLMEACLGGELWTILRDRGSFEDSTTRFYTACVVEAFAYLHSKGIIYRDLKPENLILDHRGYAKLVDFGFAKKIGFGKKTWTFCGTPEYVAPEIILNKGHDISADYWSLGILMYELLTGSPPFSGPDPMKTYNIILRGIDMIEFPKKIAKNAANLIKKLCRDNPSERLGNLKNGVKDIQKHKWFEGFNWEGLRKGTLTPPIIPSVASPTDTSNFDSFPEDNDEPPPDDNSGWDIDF

[3] = biological target: T2, Serine/threonine-protein kinase TBK1 (Homo sapiens) (UniProt Q9UHD2); test: Inhibition of TBK1 (unknown origin) at 1 uM relative to control; settings: values are per cent of control
T2 sequence (whole entry): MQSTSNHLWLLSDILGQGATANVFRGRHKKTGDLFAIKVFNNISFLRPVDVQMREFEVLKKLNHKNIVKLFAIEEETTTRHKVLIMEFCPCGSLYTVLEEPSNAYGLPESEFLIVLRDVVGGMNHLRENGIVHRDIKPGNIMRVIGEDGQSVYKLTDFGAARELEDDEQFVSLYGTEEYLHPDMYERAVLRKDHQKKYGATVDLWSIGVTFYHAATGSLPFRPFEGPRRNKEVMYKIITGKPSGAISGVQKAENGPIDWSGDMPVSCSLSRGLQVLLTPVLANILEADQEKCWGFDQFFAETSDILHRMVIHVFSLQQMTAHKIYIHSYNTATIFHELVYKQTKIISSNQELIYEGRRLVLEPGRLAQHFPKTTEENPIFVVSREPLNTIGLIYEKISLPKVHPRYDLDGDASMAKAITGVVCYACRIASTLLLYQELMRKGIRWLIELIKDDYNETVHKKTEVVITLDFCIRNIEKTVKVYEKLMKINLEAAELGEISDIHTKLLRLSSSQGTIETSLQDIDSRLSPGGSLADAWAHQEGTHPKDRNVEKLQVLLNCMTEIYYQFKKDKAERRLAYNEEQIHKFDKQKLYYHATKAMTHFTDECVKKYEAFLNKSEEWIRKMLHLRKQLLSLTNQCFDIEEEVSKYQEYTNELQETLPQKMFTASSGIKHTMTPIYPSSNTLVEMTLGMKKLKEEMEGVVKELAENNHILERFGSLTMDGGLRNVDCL
Method in brief: (§1)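 KinomeSCAN competitive binding panel of 100 kinases; compounds tested at 1 µM in duplicate; read-out is percent […] control.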

[4] = biological target: High affinity nerve growth factor receptor (Homo sapiens) (UniProt P04629); test: Inhibition of TRKA (unknown origin) at 1 uM relative to control; settings: values are per cent of control; method in brief: as §1
[5] = biological target: Tyrosine-protein kinase Lyn (Homo sapiens) (UniProt P07948); test: Inhibition of LYN (unknown origin) at 1 uM relative to control; values are per cent of control
[6] = biological target: T3, Myotonin-protein kinase (Homo sapiens) (UniProt Q09013); test: Inhibition of DMPK (unknown origin) at 1 uM relative to control; values are per cent of control
T3 sequence (whole entry): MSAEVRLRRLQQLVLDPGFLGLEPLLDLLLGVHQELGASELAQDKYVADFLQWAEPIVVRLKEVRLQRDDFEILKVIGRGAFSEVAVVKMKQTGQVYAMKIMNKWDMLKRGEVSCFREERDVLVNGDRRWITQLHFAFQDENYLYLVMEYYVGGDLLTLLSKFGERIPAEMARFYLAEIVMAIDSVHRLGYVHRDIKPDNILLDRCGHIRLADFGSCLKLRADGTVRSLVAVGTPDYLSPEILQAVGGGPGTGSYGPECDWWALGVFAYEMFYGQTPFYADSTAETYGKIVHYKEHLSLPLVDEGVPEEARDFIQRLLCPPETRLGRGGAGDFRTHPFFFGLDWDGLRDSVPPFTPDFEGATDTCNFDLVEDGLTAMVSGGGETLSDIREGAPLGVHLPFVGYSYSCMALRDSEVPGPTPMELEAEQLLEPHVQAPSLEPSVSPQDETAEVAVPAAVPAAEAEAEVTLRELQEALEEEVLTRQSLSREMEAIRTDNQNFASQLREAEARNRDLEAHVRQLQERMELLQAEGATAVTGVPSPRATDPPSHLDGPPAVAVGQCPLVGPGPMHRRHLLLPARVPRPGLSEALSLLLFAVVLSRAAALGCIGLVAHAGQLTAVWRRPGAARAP

[7] = biological target: Mitogen-activated protein kinase kinase kinase kinase 1 (Homo sapiens) (UniProt Q92918); test: Inhibition of HPK1 (unknown origin) at 1 uM relative to control; values are per cent of control
[8] = biological target: Dual specificity tyrosine-phosphorylation-regulated kinase 1A (Homo sapiens) (UniProt Q13627); test: Inhibition of DYRK1A (unknown origin) at 1 uM relative to control; values are per cent of control

Chain of Mitogen-activated protein kinase kinase kinase kinase 1 (Homo sapiens) (Q92918 whole entry, looked up): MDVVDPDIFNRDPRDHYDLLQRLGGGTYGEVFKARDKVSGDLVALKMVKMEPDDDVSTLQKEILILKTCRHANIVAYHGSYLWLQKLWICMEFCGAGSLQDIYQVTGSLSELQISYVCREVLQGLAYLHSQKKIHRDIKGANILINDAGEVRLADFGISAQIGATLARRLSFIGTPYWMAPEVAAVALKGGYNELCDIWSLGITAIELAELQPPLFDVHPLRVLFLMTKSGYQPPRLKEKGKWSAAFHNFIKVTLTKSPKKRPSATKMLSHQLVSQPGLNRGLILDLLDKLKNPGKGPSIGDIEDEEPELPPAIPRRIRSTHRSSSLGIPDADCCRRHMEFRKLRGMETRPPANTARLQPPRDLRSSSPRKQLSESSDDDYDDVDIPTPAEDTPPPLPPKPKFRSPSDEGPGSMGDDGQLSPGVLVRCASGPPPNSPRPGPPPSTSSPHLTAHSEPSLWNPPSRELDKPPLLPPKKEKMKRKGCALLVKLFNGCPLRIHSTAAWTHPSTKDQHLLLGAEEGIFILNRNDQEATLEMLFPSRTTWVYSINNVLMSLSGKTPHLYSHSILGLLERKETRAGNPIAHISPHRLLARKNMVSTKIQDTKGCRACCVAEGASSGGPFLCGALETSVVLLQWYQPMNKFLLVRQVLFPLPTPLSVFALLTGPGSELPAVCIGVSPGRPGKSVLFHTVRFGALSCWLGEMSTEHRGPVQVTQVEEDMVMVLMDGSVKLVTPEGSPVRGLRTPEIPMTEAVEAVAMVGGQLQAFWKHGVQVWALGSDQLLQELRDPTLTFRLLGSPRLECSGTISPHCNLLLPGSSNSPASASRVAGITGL
Chain of Tyrosine-protein kinase Lyn (Homo sapiens) (P07948 2-512 limits assumed): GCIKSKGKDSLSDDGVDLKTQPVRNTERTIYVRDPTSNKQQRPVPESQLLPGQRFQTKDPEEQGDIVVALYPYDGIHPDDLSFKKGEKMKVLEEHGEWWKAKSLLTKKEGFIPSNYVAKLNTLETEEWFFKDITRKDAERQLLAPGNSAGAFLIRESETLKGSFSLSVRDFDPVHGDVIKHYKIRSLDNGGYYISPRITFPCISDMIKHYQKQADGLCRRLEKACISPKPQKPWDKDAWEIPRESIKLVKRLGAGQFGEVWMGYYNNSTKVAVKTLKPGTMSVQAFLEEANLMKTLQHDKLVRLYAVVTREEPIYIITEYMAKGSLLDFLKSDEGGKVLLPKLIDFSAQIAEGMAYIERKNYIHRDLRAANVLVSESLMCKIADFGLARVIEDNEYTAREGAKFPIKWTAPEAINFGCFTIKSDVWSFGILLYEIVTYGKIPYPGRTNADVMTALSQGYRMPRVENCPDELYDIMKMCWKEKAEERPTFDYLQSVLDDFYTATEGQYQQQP
Chain of High affinity nerve growth factor receptor (Homo sapiens) (P04629 33-796 limits assumed): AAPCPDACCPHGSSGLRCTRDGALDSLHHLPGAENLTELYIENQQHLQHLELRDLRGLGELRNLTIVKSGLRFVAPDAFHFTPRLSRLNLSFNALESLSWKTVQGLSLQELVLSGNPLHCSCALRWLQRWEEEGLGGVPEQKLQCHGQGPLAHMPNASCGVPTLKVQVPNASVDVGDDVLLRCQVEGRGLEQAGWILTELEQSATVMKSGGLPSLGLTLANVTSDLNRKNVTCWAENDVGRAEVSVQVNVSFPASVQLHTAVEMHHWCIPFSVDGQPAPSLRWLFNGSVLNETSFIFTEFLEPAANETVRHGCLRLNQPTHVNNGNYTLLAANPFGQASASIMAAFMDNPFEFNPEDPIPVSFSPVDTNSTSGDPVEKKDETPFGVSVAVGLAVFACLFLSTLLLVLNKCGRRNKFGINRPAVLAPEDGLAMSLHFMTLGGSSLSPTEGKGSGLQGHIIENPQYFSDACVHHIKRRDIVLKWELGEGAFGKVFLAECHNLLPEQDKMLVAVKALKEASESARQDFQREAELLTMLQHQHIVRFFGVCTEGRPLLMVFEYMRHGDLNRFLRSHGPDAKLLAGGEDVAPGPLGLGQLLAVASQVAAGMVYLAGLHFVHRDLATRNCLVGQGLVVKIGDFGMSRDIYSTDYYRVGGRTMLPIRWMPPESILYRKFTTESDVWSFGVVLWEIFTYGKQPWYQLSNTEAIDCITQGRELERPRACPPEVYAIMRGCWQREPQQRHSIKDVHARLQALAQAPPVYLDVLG

## CCOC(=O)c1sc(-c2ccncc2)nc1O
[1]
  microsomal CLint at 1 µM: 17 µL/min/mg
[2]
  residual binding, % of control: 75%
[3]
  residual binding, % of control: 100%
[4]
  residual binding, % of control: 100%
[5]
  residual activity: 80%
[6]
  residual activity: 88%
[7]
  residual activity: 81%
[8]
  residual activity: 100%

## NC(=O)c1sc(-c2ccnc(N)n2)nc1-c1ccc(Cl)cc1Cl
[1]
  microsomal CLint at 1 µM: 19 µL/min/mg
[2]
  residual binding, % of control: 88%
[3]
  residual binding, % of control: 85%
[4]
  residual binding, % of control: 100%
[5]
  residual activity: 81%
[6]
  residual activity: 100%
[7]
  residual activity: 64%
[8]
  residual activity: 0.1%

## COc1ccc(-c2nc(-c3ccnc(N)n3)sc2C(N)=O)c(Cl)c1
[1]
  microsomal CLint at 1 µM: 43 µL/min/mg
[2]
  residual binding, % of control: 51%
[3]
  residual binding, % of control: 100%
[4]
  residual binding, % of control: 92%
[5]
  residual activity: 88%
[6]
  residual activity: 50%
[7]
  residual activity: 100%
[8]
  residual activity: 0.2%
